ChEMBL document CHEMBL1759858, “The novel anti-tumor agents of 4-triazol-1,8-naphthalimides: synthesis, cytotoxicity, DNA intercalation and photocleavage” (Eur J Med Chem, 2011)
Activity calls are given as the source filed them. No cut-off for these calls is given here.

Legend:
Nucleic Acid [1] = experiment: Induction of DNA cleavage measured using 2 hrs UV-irradiated Escherichia coli super coiled pBR322 DNA assessed as formation of relaxed open circular form 2 DNA at 100 uM by agarose gel electrophoresis; type: nucleic-acid assay
Outline: (§1)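 Supercoiled pBR322 plasmid (0.05 mM bp) in Tris-HCl (pH 7.5) was incubated with compound at 37 °C and irradiated with 365 nm UV for 2 h. Controls were DNA alone, with and without irradiation. Cleavage forms were resolved on 1% agarose gel electrophoresis.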

MCF7 [2] = experiment: Cytotoxicity against human MCF7 cells after 48 hrs by MTT assay; type: functional, cell-based; conditions: MCF7, 48 h
Outline: (§2)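 MCF-7 and 7721 cells were plated at 1 × 10⁵ cells/ml and exposed for 48 h to a concentration range of compound added from DMSO (final DMSO/medium below 0.001). MTT (5 mg/mL stock in PBS) was added for 3 h, and formazan was dissolved in SDS 200 g/L/50% formamide lysis buffer (pH 4.7). Absorbance was read at 570 nm, with ≥3 experiments. IC50 was taken from mean % absorbance plotted against concentration.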

HeLa [3] = experiment: Cytotoxicity against human HeLa cells after 48 hrs by MTT assay; type: functional, cell-based
SMMC-7721 [4] = experiment: Cytotoxicity against human SMMC7721 cells after 48 hrs by MTT assay; type: functional, cell-based; conditions: SMMC-7721, 48 h; outline: as §2
Calf thymus DNA [5] = experiment: Binding affinity to calf thymus DNA at compound to DNA ratio of <= 0.20 by circular dichroism; type: nucleic-acid assay; conditions: Bos taurus
Outline: (§3)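 CD spectra were recorded on calf thymus DNA at a fixed concentration in Tris-HCl buffer (pH 7.0). Compound was titrated at R (compound/DNA) ratios of 0.02, 0.04, 0.10, 0.16, 0.20, 0.30, 0.40, 0.60, 0.80, 1.00, 1.2 and 1.40, and compared with free DNA.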

Calf thymus DNA [6] = experiment: Binding affinity to calf thymus DNA at compound to DNA ratio of >0.20 to < 0.80 by circular dichroism; type: nucleic-acid assay; conditions: Bos taurus; outline: as §3
Calf thymus DNA [7] = experiment: Binding affinity to calf thymus DNA at compound to DNA ratio of > 0.80 by circular dichroism; type: nucleic-acid assay; conditions: Bos taurus; outline: as §3
Nucleic Acid [8] = experiment: Induction of DNA cleavage measured using 2 hrs UV-irradiated Escherichia coli super coiled pBR322 DNA assessed as formation of linear form 3 DNA at 100 uM by agarose gel electrophoresis; type: nucleic-acid assay; outline: as §1
Calf thymus DNA [9] = experiment: Binding affinity to calf thymus DNA assessed as induction of hypochromatic effect by spectrophotometry; type: nucleic-acid assay; conditions: Bos taurus
Outline: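 UV-vis absorption spectra of a fixed compound concentration were recorded during stepwise addition of calf thymus DNA in 30 mM Tris-HCl (pH 7.5). Hypochromicity and bathochromic shift were monitored, and the binding constant was calculated from an equation applied to the absorbance data.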

Calf thymus DNA [10] = experiment: Binding affinity to calf thymus DNA assessed as DNA damage at increasing compound to DNA ratio by viscosity measurement; type: nucleic-acid assay; conditions: Bos taurus
Outline: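 Calf thymus DNA was dissolved in 30 mM Tris-HCl (pH 7.5), held overnight at 4 °C, sonicated for 10 min and filtered to remove insoluble material. Viscosity was then measured as the compound-to-DNA ratio was increased.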

MCF7 [11] = experiment: Ratio of IC50 for amonafide to compound for human MCF7 cells; type: functional
Outline: (§4)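 The ratio compares IC50s from the 48 h MTT assay on MCF-7 or 7721 cells (1 × 10⁵ cells/ml, readout at 570 nm, ≥3 experiments). Amonafide was run as the control under the same conditions, and the ratio is its IC50 divided by the compound's.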

HeLa [12] = experiment: Ratio of IC50 for amonafide to compound for human HeLa cells; type: functional
SMMC-7721 [13] = experiment: Ratio of IC50 for amonafide to compound for human SMMC7721 cells; type: functional; outline: as §4

Activity (Nucleic Acid [1])	Activity (Calf thymus DNA [5])	Activity (Calf thymus DNA [6])	Activity (Calf thymus DNA [7])	Activity (Nucleic Acid [8])	Kb (Calf thymus DNA [9])	SMILES	IC50 (MCF7 [2])	IC50 (HeLa [3])	IC50 (SMMC-7721 [4])	Activity (Calf thymus DNA [10])	Ratio IC50 (MCF7 [11])	Ratio IC50 (HeLa [12])	Ratio IC50 (SMMC-7721 [13])
Active						CCCCN1C(=O)c2cccc3c(-n4cc(-c5ccccc5)nn4)ccc(c23)C1=O	19.5 µM	19.6 µM	32.9 µM				
Active	Active	Active	inactive	Active		CCN(CC)CCN1C(=O)c2cccc3c(-n4cc(-c5ccccc5)nn4)ccc(c23)C1=O	1.09 µM	26.9 µM	1.89 µM				
Active				Active	2.95 ×10⁵ /M	CN(C)CCN1C(=O)c2cccc3c(-n4cc(-c5ccccc5)nn4)ccc(c23)C1=O	0.323 µM	1.02 µM	0.463 µM	Active	5.2	1.7	9.2
Active						O=C1c2cccc3c(-n4cc(-c5ccccc5)nn4)ccc(c23)C(=O)N1CCO	> 100 µM	> 100 µM	> 100 µM	inactive			

Second part, the compound before the results:

SMILES	Activity (Nucleic Acid [1])	Activity (Calf thymus DNA [5])	Activity (Calf thymus DNA [6])	Activity (Calf thymus DNA [7])	Activity (Nucleic Acid [8])	Kb (Calf thymus DNA [9])	IC50 (MCF7 [2])	IC50 (HeLa [3])	IC50 (SMMC-7721 [4])	Activity (Calf thymus DNA [10])	Ratio IC50 (MCF7 [11])	Ratio IC50 (HeLa [12])	Ratio IC50 (SMMC-7721 [13])
CN(C)CCN1C(=O)c2cccc3cc(N)cc(c23)C1=O [AMONAFIDE]							1.68 µM	1.73 µM	4.27 µM				
O=C1c2cccc3c(-n4cc(-c5ccccc5)nn4)ccc(c23)C(=O)N1CCN1CCNCC1	Active						0.836 µM	96.7 µM	1.54 µM				
